Assays:
Mus musculus [1] = assay: Evaluated for anticonvulsant activity (ED50) by maximal electroshock (MES) seizure test in mouse by intraperitoneal administration.; format: functional
Method in brief: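 Protection means no tonic-extensor component. Five to 10 doses, eight mice per dose; ED50 with 95% confidence limits by log-probit analysis. Compounds given as HCl salts, one as a methiodide.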

Glutamate NMDA receptor = assay: Evaluated in vitro binding affinity against PCP receptor using [3H]TCP as radioligand in rat brain membranes; format: cell membranes
Mus musculus [2] = assay: Evaluated for anticonvulsant activity (TD50) by motor toxicity assay in mouse by intraperitoneal administration.; format: functional; conditions: ip
Method in brief: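 Male Swiss mice (25–30 g), ip in 0.9% NaCl carrier. Five to 10 doses, eight mice per dose; TD50 with 95% confidence limits by log-probit analysis. Compounds given as HCl salts, one as a methiodide.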

Mus musculus [3] = species on record: Mus musculus; assay: TI value is the ratio between TD50 and ED50; format: functional
Method in brief: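 Ratio TD50/MES ED50. Both values from ip dosing in male Swiss mice (25–30 g), 0.9% NaCl carrier. Five to 10 doses, eight mice per dose; each value by log-probit analysis.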

Mus musculus [4] = assay: Evaluated for anticonvulsant activity (TD50) by motor toxicity assay in mouse by intraperitoneal administration; range is 40.6-54.8; format: functional; conditions: ip

SMILES	MES ED50 (Mus musculus [1])	Ki (Glutamate NMDA receptor)	TD50 (Mus musculus [2])	TI (Mus musculus [3])	TD50 (Mus musculus [4])
C[N+](C)(C)C1(c2ccccc2)CCCCC1.[I-]	>64 mg/kg	14.3 µM	> 64 mg/kg		
Cl.NC1(c2cccc(C(F)(F)F)c2)CCCCC1	24.31 mg/kg	8.4 µM	16 mg/kg	0.66	
Cl.NC1(c2cc3ccccc3c3ccccc23)CCCCC1	16.02 mg/kg	27.5 µM	20.6 mg/kg	1.28	
Cl.NC1(c2c(F)c(F)c(F)c(F)c2F)CCCCC1	33.81 mg/kg	10 µM	37.9 mg/kg	1.21	
CCCCC1(N)CCCCC1.Cl	>40.6 mg/kg				40.6 mg/kg
CSc1cccc(C2(N)CCCCC2)c1.Cl	32.88 mg/kg	2.42 µM	63.7 mg/kg	1.94	
COc1cccc(C2(N)CCCCC2)c1.Cl	14.78 mg/kg	0.563 µM	21.4 mg/kg	1.45	
CSc1ccc(C2(N)CCCCC2)cc1.Cl	40.8 mg/kg	43 µM	77.1 mg/kg	1.89	
Cc1cccc(C2(N)CCCCC2)c1.Cl	19.11 mg/kg	0.592 µM	26.2 mg/kg	1.37	
Cl.NCC1(c2ccccc2)CCCCC1	27.7 mg/kg	5.1 µM	51.9 mg/kg	1.87	
COc1ccccc1C1(N)CCCCC1.Cl	11.11 mg/kg	0.85 µM	31.6 mg/kg	2.84	
CSc1ccccc1C1(N)CCCCC1.Cl	26.18 mg/kg	0.82 µM	29.3 mg/kg	1.12	
C[C@@H]1CCC[C@@](N)(c2ccccc2)C1.Cl	8.04 mg/kg	8 µM	15.9 mg/kg	1.98	
C[C@H]1CC[C@@](N)(c2ccccc2)CC1.Cl	33.75 mg/kg	8.4 µM	69.3 mg/kg	2.05	
C[C@H]1CCC[C@@](N)(c2ccccc2)C1.Cl	8.01 mg/kg	1.64 µM	24.3 mg/kg	3.04	
Cl.NC1(c2ccc3ccccc3c2)CCCCC1	16.91 mg/kg	34 µM	30.9 mg/kg	1.82	
Cl.NC1(c2cccc(OCc3ccccc3)c2)CCCCC1	29.41 mg/kg	10.6 µM	67 mg/kg	2.28	
CCC(N)(CC)c1ccccc1.Cl	31.23 mg/kg	6 µM	42.1 mg/kg	1.35	
COc1ccc(C2(N)CCCCC2)cc1.Cl	32.67 mg/kg	121 µM	77.9 mg/kg	2.39	
Cl.NC1(c2ccccc2F)CCCCC1	22.93 mg/kg	10.7 µM	61.2 mg/kg	2.67	

SMILES	MES ED50 (Mus musculus [1])	Ki (Glutamate NMDA receptor)	TD50 (Mus musculus [2])	TI (Mus musculus [3])	TD50 (Mus musculus [4])
CN(C)C1(c2ccccc2)CCCCC1.Cl	4.86 mg/kg	0.722 µM	11.3 mg/kg	2.32	
Cl.NC1(c2ccc(F)cc2)CCCCC1	26.18 mg/kg	0.923 µM	23.4 mg/kg	0.9	
Cc1ccccc1C1(N)CCCCC1.Cl	4.93 mg/kg	7.8 µM	7.19 mg/kg	1.46	
Cl.NC1(c2ccccc2)CCCCC1	7.04 mg/kg	0.527 µM	16.3 mg/kg	2.31	
C[C@@H]1CCC[C@](N)(c2ccccc2)C1.Cl	20.86 mg/kg	1.2 µM	56.1 mg/kg	2.69	
Cc1ccc(C2(N)CCCCC2)cc1.Cl	>74 mg/kg	7.3 µM	> 74 mg/kg		
C[C@H]1CCC[C@](N)(c2ccccc2)C1.Cl	26.38 mg/kg	0.502 µM	54.8 mg/kg		
Cl.NC1(c2ccccc2)CCCC1	18.52 mg/kg	10.5 µM	64.6 mg/kg	3.49	
Cl.NC1(c2ccccc2C(F)(F)F)CCCCC1	30.36 mg/kg	12.4 µM	39.2 mg/kg	1.29	
Cl.NC1(c2cccc(F)c2)CCCCC1	9.36 mg/kg	0.675 µM	20.2 mg/kg	2.15	
Cl.NC1(c2cccs2)CCCCC1	10.5 mg/kg	0.145 µM	4.99 mg/kg	0.47	
C[C@H]1CC[C@](N)(c2ccccc2)CC1.Cl	13.53 mg/kg	1.1 µM	46.6 mg/kg	3.44	
Cl.NC1(c2cccc(O)c2)CCCCC1	35.25 mg/kg	0.222 µM	42.7 mg/kg	1.21	
Cl.NC1(c2ccc(-c3ccccc3)cc2)CCCCC1	18.81 mg/kg	86 µM	26.7 mg/kg	1.42	
CNC1(c2ccccc2)CCCCC1.Cl	4.62 mg/kg	0.347 µM	1.56 mg/kg	0.34	
Cl.NC1(Cc2ccccc2)CCCCC1	34.52 mg/kg	16 µM	67.2 mg/kg	1.95	
Cl.NC1(c2ccccc2)CCCCCC1	19.73 mg/kg	2.6 µM	43 mg/kg	2.18	
C[C@@H]1CCCC[C@]1(N)c1ccccc1.Cl (racemic)	16.87 mg/kg	1.6 µM	34.6 mg/kg	2.05	
C[C@H]1CCCC[C@]1(N)c1ccccc1.Cl (racemic)	8.01 mg/kg	2 µM	5.92 mg/kg	0.74	
c1ccc(C2(N3CCCCC3)CCCCC2)cc1 [PHENCYCLIDINE]	3.1 mg/kg	0.06 µM	2.9 mg/kg	0.93	
